Test results taken from ChEMBL document CHEMBL1909628, “Discovery of 6-substituted indole-3-glyoxylamides as lead antiprion agents with enhanced cell line activity, improved microsomal stability and low toxicity” (Eur J Med Chem, 2011).

How the values were obtained:
[1] = (§1) Toxicity in zebrafish assessed as organism survival at 5 uM treated at 48 hrs post-fertilization measured after 3 days; assay type: organism-based, Danio rerio; settings: in vivo
How it was run: (§2)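 AB wild-type zebrafish embryos dechorionated with pronase at 48 hpf, 3 per well in methylene blue-free E3 medium. Dosed at 5 uM from 10 mM DMSO stocks (1% v/v DMSO). Kept at 28 °C for 72 h without food; survival scored at day 5 versus vehicle controls. Two experiments, each in triplicate.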

ScN2a = test: Cytotoxicity against mouse ScN2a cells up to 32 uM; assay type: cell-based
How it was run: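 ScN2a cells seeded separately in 96-well plates. Calcein cell viability assay run in parallel with the ELISA screen, up to 32 uM maximum.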

[2] = Cytotoxicity against mouse SMB.s15 cells at 20 uM after 5 days by MTT assay; assay type: cell-based; settings: smb.s15, 120 h
How it was run: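 SMB.s15 cells at 12,000 cells/well, exposed to compound for 5 days at 37 °C (DMSO stock diluted via HBSS into medium). Viability measured by MTT assay per the reagent's standard protocol.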

[3] = Antiprion activity against PrPsc infected in mouse SMB.s15 cells assessed as complete clearance of PrPSc after 5 days by dot blot analysis; assay type: cell-based; settings: SMB.s15, 120 h
How it was run: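 SMB.s15 cells (scrapie-infected, mesodermal origin) in Medium 199 with 10% newborn calf and 5% fetal calf serum, seeded at 12,000 cells/well, 24 h attachment. Compound added from DMSO stock via HBSS dilution, 5 days at 37 °C. Lysates dot-blotted, proteinase K digestion (1 h, 37 °C), guanidine thiocyanate, anti-PrP 6H4 mAb, ECL. Triplicate, PrPSc relative to DMSO-only control.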

[4] = Metabolic stability in mouse liver microsomes assessed as compound remaining after 30 mins by HPLC analysis; assay type: ADME, Microsome; settings: read-out: Stability
How it was run: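 Mouse liver microsomes (0.5 mg/mL stock) in 0.2 M potassium phosphate pH 7.0 with DL-isocitrate, MgCl2 and isocitrate dehydrogenase. Preincubated 5 min at 37 °C, then started with NADPH. Sampled at t=0 and after 30 min at 37 °C, quenched in ice-cold acetonitrile with internal standard. Analysed by C18 HPLC, UV at 267 nm, in triplicate.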

[5] = Toxicity in zebrafish assessed as mortality rate at 5 uM measured after 72 hrs; assay type: organism-based, Danio rerio; settings: in vivo, read-out: Activity; how it was run: as §2
Danio rerio = species: Danio rerio; test: as §1; assay type: organism-based; settings: in vivo, 72 h, 5 µM; how it was run: as §2

SMILES	survival at 72 h, 5 µM [1] [%]	Activity (ScN2a)	Activity [2]	EC50 [3] [nM]	remaining at 0.5 h [4] [%]	mortality at 72 h, 5 µM [5] [%]	Activity (Danio rerio)
COc1ccc(NC(=O)C(=O)c2c[nH]c3cc(C)ccc23)cc1	100	Non-toxic	Non-toxic	12	89.1	–	–
Cc1ccc2[nH]cc(C(=O)C(=O)Nc3ccccc3)c2c1	100	Non-toxic	Non-toxic	11500	–	–	–
O=C(Nc1ccc(N2CCOCC2)cc1)C(=O)c1c[nH]c2c(Cl)cccc12	100	Non-toxic	Non-toxic	7.2	–	20	–
O=C(Nc1ccccc1)C(=O)c1c[nH]c2cc(Cl)ccc12	100	Non-toxic	Non-toxic	74	–	–	–
COc1ccc(NC(=O)C(=O)c2c[nH]c3c(C)cccc23)cc1	100	Non-toxic	Non-toxic	150	–	–	–
COc1ccc(NC(=O)C(=O)c2c[nH]c3ccc(C)cc23)cc1	100	Non-toxic	Non-toxic	880	–	–	–
COc1ccc(NC(=O)C(=O)c2c[nH]c3cc([N+](=O)[O-])ccc23)cc1	–	Non-toxic	Non-toxic	10.5	90	–	Toxic
COc1ccc(NC(=O)C(=O)c2c[nH]c3ccc(Cl)cc23)cc1	–	Non-toxic	Non-toxic	470	–	–	Toxic
Cc1ccc(NC(=O)C(=O)c2c[nH]c3cc(C(C)C)ccc23)cc1	–	Non-toxic	Non-toxic	610	82.6	20	–
COc1ccc(NC(=O)C(=O)c2c[nH]c3cc(F)ccc23)cc1	100	Non-toxic	Non-toxic	13	74.6	–	–
Cc1ccc2[nH]cc(C(=O)C(=O)Nc3ccc(N4CCOCC4)cc3)c2c1	–	Non-toxic	Non-toxic	83	–	20	Toxic
COc1ccc(NC(=O)C(=O)c2cn(C)c3cc(Cl)ccc23)cc1	–	Non-toxic	Non-toxic	1630	–	–	Toxic
O=C(Nc1ccc(-n2cccc2)cc1)C(=O)c1c[nH]c2cc(F)ccc12	100	Non-toxic	Non-toxic	7.7	–	–	–
O=C(Nc1ccc(-n2cccn2)cc1)C(=O)c1c[nH]c2cc(F)ccc12	–	Non-toxic	Non-toxic	1.2	–	–	Toxic
O=C(Nc1ccc(N2CCOCC2)cc1)C(=O)c1c[nH]c2ccc(Cl)cc12	–	Non-toxic	Non-toxic	69	–	20	Toxic
Cc1ccc(NC(=O)C(=O)c2c[nH]c3c(C)cccc23)cc1	–	Non-toxic	Non-toxic	1400	–	20	Toxic
O=C(Nc1ccccc1)C(=O)c1c[nH]c2ccc(Cl)cc12	–	Non-toxic	Non-toxic	1630	–	–	Toxic

SMILES	survival at 72 h, 5 µM [1] [%]	Activity (ScN2a)	Activity [2]	EC50 [3] [nM]	remaining at 0.5 h [4] [%]	mortality at 72 h, 5 µM [5] [%]	Activity (Danio rerio)
Cc1ccc2c(C(=O)C(=O)Nc3ccccc3)c[nH]c2c1	100	Non-toxic	Non-toxic	44	–	–	–
O=C(Nc1ccc(-n2cccc2)cc1)C(=O)c1c[nH]c2cc(Cl)ccc12	–	Non-toxic	Non-toxic	17	–	–	Toxic
Cn1cc(C(=O)C(=O)Nc2ccc(-n3cccc3)cc2)c2ccccc21	100	Non-toxic	Non-toxic	170	–	–	–
Cc1ccc(NC(=O)C(=O)c2c[nH]c3cc([N+](=O)[O-])ccc23)cc1	100	Non-toxic	Non-toxic	35	84.8	20	–
O=C(Nc1ccc(N2CCOCC2)cc1)C(=O)c1c[nH]c2cc(Cl)ccc12	–	Non-toxic	Non-toxic	7.3	–	20	–
Cc1ccc(NC(=O)C(=O)c2c[nH]c3ccc(Cl)cc23)cc1	100	Non-toxic	Non-toxic	560	–	20	–
Cc1ccc(NC(=O)C(=O)c2c[nH]c3cc(C)ccc23)cc1	100	Non-toxic	Non-toxic	51	90.2	20	–
COc1ccc(NC(=O)C(=O)c2c[nH]c3cccc(C)c23)cc1	100	Non-toxic	Non-toxic	2360	–	–	–
Cc1ccc(NC(=O)C(=O)c2c[nH]c3cc(Cl)ccc23)cc1	100	Non-toxic	Non-toxic	100	85.6	20	–
COc1ccc(NC(=O)C(=O)c2cn(C)c3ccccc23)cc1	–	Non-toxic	Non-toxic	68	–	–	Toxic
Cc1ccc(NC(=O)C(=O)c2c[nH]c3ccc(C)cc23)cc1	–	Non-toxic	Non-toxic	900	–	20	Toxic
Cc1ccc(NC(=O)C(=O)c2c[nH]c3cccc(C)c23)cc1	100	Non-toxic	Non-toxic	> 20000	–	20	–
Cn1cc(C(=O)C(=O)Nc2ccc(-n3cccc3)cc2)c2ccc(Cl)cc21	100	Non-toxic	Non-toxic	270	–	–	–
Cc1cccc2[nH]cc(C(=O)C(=O)Nc3ccc(N4CCOCC4)cc3)c12	–	Non-toxic	Non-toxic	680	–	20	Toxic
Cc1cccc2c(C(=O)C(=O)Nc3ccc(N4CCOCC4)cc3)c[nH]c12	100	Non-toxic	Non-toxic	16	–	20	–
COc1ccc(NC(=O)C(=O)c2c[nH]c3cc(C(C)C)ccc23)cc1	100	Non-toxic	Non-toxic	330	86.2	–	–
